# Source: ChEMBL document CHEMBL4665651, “Design, synthesis, and biological evaluation of some novel 4-aminoquinazolines as Pan-PI3K inhibitors” (Bioorg Med Chem, 2019)
# pIC50: −log10 of the molar value. Activity calls are given as the source filed them. The calls are words filed in the database; no cut-off is given here.
# Experiments:
# MCF7 [1] = test: Induction of apoptosis in human MCF7 cells assessed as necrotic cells at 0.8 uM incubated for 48 hrs by annexin V-FITC and propidium iodide staining based flow cytometry analysis (reference value: 0.3 %); format: functional
# MCF7 [2] = test: Induction of apoptosis in human MCF7 cells assessed as necrotic cells at 0.4 uM incubated for 48 hrs by annexin V-FITC and propidium iodide staining based flow cytometry analysis (reference value: 0.3 %); format: functional
# MCF7 [3] = test: Induction of apoptosis in human MCF7 cells assessed as late apoptotic cells at 0.2 uM incubated for 48 hrs by annexin V-FITC and propidium iodide staining based flow cytometry analysis (reference value: 9.2 %); format: functional
# MCF7 [4] = test: Induction of apoptosis in human MCF7 cells assessed as early apoptotic cells at 0.8 uM incubated for 48 hrs by annexin V-FITC and propidium iodide staining based flow cytometry analysis (reference value: 2.7 %); format: functional
# MCF7 [5] = test: Induction of apoptosis in human MCF7 cells assessed as early apoptotic cells at 0.2 uM incubated for 48 hrs by annexin V-FITC and propidium iodide staining based flow cytometry analysis (reference value: 2.7 %); format: functional
# MCF7 [6] = test: Induction of apoptosis in human MCF7 cells assessed as viable cells at 0.8 uM incubated for 48 hrs by annexin V-FITC and propidium iodide staining based flow cytometry analysis (reference value: 87.7 %); format: functional; settings: read-out: Activity
# MCF7 [7] = test: Induction of apoptosis in human MCF7 cells assessed as viable cells at 0.4 uM incubated for 48 hrs by annexin V-FITC and propidium iodide staining based flow cytometry analysis (reference value: 87.7 %); format: functional; settings: read-out: Activity
# MCF7 [8] = test: Induction of apoptosis in human MCF7 cells assessed as viable cells at 0.2 uM incubated for 48 hrs by annexin V-FITC and propidium iodide staining based flow cytometry analysis (reference value: 87.7 %); format: functional; settings: read-out: Activity
# MCF7 [9] = test: Inhibition of PI3K in human MCF7 cells assessed as Akt phosphorylation by Western blot analysis; format: cell-based; settings: dose microM 0.1-10
# In short: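 MCF-7 cells treated at 0.1, 1 and 10 μM, then washed in cold PBS and lysed in RIPA buffer with protease and phosphatase inhibitors. Equal protein run on 10% SDS-PAGE and transferred to PVDF. Blots probed for total Akt and phospho-Akt (Ser473), with GAPDH as loading control.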
# [10] = target: T1, Phosphatidylinositol 4,5-bisphosphate 3-kinase catalytic subunit delta isoform (Homo sapiens, UniProt O00329); test: Inhibition of PI3Kdelta (unknown origin) using lipid as substrate incubated for 15 mins followed by substrate addition and measured after 60 mins ADPGloTM reagent based assay
# T1 sequence (O00329 whole entry): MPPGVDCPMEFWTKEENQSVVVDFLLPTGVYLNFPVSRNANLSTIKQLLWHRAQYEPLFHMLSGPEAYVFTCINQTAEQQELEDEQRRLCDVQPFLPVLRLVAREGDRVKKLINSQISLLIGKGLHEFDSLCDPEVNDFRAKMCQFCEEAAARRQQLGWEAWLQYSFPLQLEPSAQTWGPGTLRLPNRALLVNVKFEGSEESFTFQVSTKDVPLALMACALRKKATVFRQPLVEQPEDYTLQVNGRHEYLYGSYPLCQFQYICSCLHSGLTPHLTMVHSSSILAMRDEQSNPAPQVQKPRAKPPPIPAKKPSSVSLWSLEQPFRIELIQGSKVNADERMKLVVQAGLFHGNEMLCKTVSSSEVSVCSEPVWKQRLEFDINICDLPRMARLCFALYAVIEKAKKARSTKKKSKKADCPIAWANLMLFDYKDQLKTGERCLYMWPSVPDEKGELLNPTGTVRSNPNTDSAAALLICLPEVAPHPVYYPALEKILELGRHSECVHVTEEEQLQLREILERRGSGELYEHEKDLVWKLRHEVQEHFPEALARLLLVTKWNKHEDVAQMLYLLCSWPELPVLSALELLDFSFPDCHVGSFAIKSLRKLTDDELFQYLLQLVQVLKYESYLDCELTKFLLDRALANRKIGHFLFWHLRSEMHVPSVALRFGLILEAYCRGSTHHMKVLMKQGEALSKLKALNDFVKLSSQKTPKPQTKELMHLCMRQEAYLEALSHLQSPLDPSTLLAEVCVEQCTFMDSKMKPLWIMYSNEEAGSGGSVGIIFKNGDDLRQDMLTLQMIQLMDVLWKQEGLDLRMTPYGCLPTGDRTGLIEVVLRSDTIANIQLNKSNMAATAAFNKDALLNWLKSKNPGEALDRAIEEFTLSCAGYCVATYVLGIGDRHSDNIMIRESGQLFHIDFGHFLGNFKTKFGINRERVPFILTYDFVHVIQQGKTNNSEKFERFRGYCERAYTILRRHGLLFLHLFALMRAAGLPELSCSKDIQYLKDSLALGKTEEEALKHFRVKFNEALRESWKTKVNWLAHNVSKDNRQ
# In short: (§1)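 ADP-Glo luminescent readout of ADP formed. Isoforms tested: p110α/p85α, p110β/p85α, p120γ and p110δ/p85α, each in PI3K reaction buffer with lipid substrate. Enzyme preincubated with compound for 15 min at room temperature. ADP-Glo reagent added for 40 min, then detection reagent for 40 min. IC50 from normalized nonlinear dose–response fit.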
# [11] = target: Phosphatidylinositol 4,5-bisphosphate 3-kinase catalytic subunit beta isoform (Homo sapiens, UniProt P42338); test: Inhibition of PI3Kbeta (unknown origin) using lipid as substrate incubated for 15 mins followed by substrate addition and measured after 60 mins ADPGloTM reagent based assay; in short: as §1
# Sequence of Phosphatidylinositol 4,5-bisphosphate 3-kinase catalytic subunit beta isoform (P42338 whole entry, canonical isoform): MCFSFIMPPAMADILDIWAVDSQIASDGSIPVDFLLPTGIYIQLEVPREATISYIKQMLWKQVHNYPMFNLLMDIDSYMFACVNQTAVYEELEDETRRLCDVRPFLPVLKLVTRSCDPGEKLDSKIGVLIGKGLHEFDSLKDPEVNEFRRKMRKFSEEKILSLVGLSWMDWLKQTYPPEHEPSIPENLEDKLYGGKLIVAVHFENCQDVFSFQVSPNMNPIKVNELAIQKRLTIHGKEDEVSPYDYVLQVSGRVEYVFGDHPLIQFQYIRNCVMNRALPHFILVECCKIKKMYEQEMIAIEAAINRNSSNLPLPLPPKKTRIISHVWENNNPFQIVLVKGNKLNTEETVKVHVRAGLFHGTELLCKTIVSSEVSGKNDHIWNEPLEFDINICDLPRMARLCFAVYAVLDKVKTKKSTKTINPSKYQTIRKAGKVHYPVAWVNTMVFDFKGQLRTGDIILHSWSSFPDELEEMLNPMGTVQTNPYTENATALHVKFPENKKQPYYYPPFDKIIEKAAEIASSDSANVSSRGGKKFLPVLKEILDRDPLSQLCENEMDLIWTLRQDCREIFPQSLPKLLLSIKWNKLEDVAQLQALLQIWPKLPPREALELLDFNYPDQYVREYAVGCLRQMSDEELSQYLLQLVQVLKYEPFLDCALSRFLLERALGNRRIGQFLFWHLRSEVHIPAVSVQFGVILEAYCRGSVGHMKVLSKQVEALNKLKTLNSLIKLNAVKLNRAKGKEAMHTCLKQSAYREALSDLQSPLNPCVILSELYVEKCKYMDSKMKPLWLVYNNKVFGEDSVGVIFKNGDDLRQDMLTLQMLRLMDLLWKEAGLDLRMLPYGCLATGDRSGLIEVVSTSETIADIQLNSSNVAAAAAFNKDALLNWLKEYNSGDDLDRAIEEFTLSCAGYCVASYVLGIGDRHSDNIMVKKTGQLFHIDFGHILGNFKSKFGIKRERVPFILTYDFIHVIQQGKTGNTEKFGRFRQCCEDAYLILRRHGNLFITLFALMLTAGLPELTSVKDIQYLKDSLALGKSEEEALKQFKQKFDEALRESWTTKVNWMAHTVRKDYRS
# [12] = target: Phosphatidylinositol 4,5-bisphosphate 3-kinase catalytic subunit alpha isoform (Homo sapiens, UniProt P42336); test: Inhibition of PI3Kalpha (unknown origin) using lipid as substrate incubated for 15 mins followed by substrate addition and measured after 60 mins ADPGloTM reagent based assay; in short: as §1
# Sequence of Phosphatidylinositol 4,5-bisphosphate 3-kinase catalytic subunit alpha isoform (P42336 whole entry, canonical isoform): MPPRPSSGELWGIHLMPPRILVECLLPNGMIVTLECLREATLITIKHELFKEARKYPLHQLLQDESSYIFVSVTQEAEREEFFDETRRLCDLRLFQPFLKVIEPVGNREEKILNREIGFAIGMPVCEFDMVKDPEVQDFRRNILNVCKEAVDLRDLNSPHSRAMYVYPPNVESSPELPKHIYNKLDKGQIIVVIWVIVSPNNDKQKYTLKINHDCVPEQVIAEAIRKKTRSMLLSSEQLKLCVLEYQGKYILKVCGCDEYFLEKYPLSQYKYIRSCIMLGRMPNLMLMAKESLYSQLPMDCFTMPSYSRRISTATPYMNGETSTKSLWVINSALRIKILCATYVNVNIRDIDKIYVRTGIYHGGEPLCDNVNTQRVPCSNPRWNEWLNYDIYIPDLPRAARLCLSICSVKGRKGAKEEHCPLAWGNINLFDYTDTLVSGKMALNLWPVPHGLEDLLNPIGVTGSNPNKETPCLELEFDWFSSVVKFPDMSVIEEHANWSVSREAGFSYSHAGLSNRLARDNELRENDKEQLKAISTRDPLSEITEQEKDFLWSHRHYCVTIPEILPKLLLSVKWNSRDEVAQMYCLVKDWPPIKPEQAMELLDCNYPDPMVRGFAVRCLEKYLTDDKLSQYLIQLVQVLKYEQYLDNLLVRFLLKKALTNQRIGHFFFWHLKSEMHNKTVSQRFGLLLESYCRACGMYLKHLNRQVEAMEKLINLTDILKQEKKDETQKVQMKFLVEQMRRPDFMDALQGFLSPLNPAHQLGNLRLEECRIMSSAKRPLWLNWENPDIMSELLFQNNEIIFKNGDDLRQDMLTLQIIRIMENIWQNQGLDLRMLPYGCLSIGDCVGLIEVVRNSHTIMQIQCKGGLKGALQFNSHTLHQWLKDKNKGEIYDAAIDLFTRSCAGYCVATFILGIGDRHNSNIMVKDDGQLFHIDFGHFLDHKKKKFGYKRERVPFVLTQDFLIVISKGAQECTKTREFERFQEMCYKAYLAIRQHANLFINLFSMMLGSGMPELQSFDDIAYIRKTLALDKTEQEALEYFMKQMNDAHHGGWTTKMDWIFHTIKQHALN
# L02 = test: Cytotoxicity against human L02 cells assessed as reduction in cell viability incubated for 72 hrs by SRB assay; format: cell-based; settings: L02, 72 h
# In short: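 Normal cells exposed to a range of compound concentrations for 72 h at 37 °C in 5% CO₂. Cells TCA-fixed and viability read by SRB protein staining, normalized to day-0 and negative-control OD. IC50 from non-linear regression; values are means of triplicate measurements.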
# MCF7 [13] = test: Antiproliferative activity against human MCF7 cells assessed as reduction in cell viability incubated for 72 hrs by SRB assay; format: functional, cell-based; settings: MCF7, 72 h
# In short: (§2)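 Cell lines grown at 37 °C in 5% CO₂: A549 in RPMI1640, MCF-7 in DMEM, each with 10% FBS plus penicillin/streptomycin/amphotericin B. Cells exposed to a range of compound concentrations for 72 h, then TCA-fixed and SRB-stained. Growth inhibition = 100 − 100×(OD sample − OD day 0)/(OD negative control − OD day 0). IC50 from non-linear regression of percent growth against concentration.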
# HCT-116 = test: Antiproliferative activity against human HCT-116 cells assessed as reduction in cell viability incubated for 72 hrs by SRB assay; format: functional, cell-based; settings: HCT-116, 72 h
# A549 = test: Antiproliferative activity against human A549 cells assessed as reduction in cell viability incubated for 72 hrs by SRB assay; format: functional, cell-based; settings: A549, 72 h; in short: as §2
# MCF7 [14] = test: Inhibition of PI3K in human MCF7 cells assessed as decrease in p-Akt/Akt ratio at 0.1 to 10 uM by Western blot analysis; settings: dose microM 0.1-10
compound,measurement,setting,value
COc1ncc(-c2ccc3ncnc(Nc4cnn(CCO)c4)c3c2)cc1NS(=O)(=O)c1ccc(F)cc1F,Activity,MCF7 [1],2.7%
same,Activity,MCF7 [2],2.6%
same,Activity,MCF7 [3],20.6%
same,Activity,MCF7 [4],4.8%
same,Activity,MCF7 [5],2.8%
same,viability at 0.8 µM,MCF7 [6],70.3%
same,viability at 0.4 µM,MCF7 [7],70%
same,viability at 0.2 µM,MCF7 [8],74.7%
same,inhibition,MCF7 [9],Dose-dependent effect
same,pIC50,[10],9.32
same,pIC50,[11],8.52
same,pIC50,[12],9.70
same,pIC50,L02,4.22
same,pIC50,MCF7 [13],6.66
same,pIC50,HCT-116,6.48
same,pIC50,A549,5.51
same,inhibition,MCF7 [14],Active
